For 39 compounds, slope and outcome results are on record in PubChem BioAssay.

Unmarked numbers belong to inactive results. Activity calls are given as the source filed them.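 The calls were made as follows, unless noted: active = a full or partial loss of lipid-probe fluorescence in the fish gall bladder, intestine or both, judged by eye; inactive = no fluorescence loss, or compound toxic to the fish.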

In one experiment the target is Alpha-2C adrenergic receptor (Homo sapiens) (UniProt P18825). The experiment is described as follows: modulators of alpha2C/GIRK thallium flux, primary screen, cell-based, HEK293 alpha2C/GIRK1/2 (AID 624;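 active = fluorescence slope after compound addition differing from the mean of all screened samples at 99.7% confidence, in either direction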;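 also: slope of fluorescence ratio to pre-addition baseline per second over 15 to 24 s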). To be noted: thallium flux BTC fluorescence, at 10 µM, actives lie on both sides.
Sequence of Alpha-2C adrenergic receptor (Homo sapiens) (P18825 whole entry, looked up): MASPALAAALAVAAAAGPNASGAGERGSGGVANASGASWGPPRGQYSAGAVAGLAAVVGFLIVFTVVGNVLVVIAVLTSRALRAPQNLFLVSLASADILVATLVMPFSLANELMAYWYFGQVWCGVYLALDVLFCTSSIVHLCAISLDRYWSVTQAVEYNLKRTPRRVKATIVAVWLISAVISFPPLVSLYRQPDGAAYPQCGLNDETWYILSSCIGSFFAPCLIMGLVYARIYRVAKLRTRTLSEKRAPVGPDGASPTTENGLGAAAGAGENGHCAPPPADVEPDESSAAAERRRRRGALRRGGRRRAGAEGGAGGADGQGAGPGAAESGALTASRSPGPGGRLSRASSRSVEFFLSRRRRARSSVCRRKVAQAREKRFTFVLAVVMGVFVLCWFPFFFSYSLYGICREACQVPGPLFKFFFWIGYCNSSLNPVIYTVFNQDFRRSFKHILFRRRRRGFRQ
On to `CCOc1ccc(/C(O)=C2/C(=O)C(=O)N(CCN(C)C)C2c2ccccc2)cc1Cl` (stereo not drawn), for which the slope is 0.00531.
For `O=CN1CCN(C(=O)CN2C(=O)c3ccccc3C2=O)CC1`, the slope is 0.00499.
On the same count and under the same terms, as for `CC(C)Oc1ccc(Cc2c(O)nc(NCCCN(C)C)[nH]c2=O)cc1`, the figure is 0.00657; as for `CC(=O)c1c(C)c2c(n1CCN(C)C)CCCC2`, 0.0146 (active).
Still for that read-out and setting: as for `Cc1ccc(C2C(C(=O)c3cc4ccccc4o3)=C(O)C(=O)N2CCCN(C)C)cc1` (stereo not drawn), the figure is 0.00603.
The same measure, in the same setting: as for `COC(=O)c1ccc(=O)n(Cc2ccco2)c1`, the figure is 0.00511; as for `COc1ccc(OC)c(NC(=O)CSc2nnc(-c3ccco3)n2-c2ccc(C(=O)O)cc2)c1`, 0.00721; as for `Cn1c(NCCN2CCCCC2)cc(=O)n(C)c1=O`, 0.00437.
Take `N#CC1=C(N)NC(SCc2ccc(F)cc2)=C(C#N)C12CCCCC2`: the slope is 0.0043.
Still for that read-out and setting: as for `Cc1nc2oc(C(=O)c3ccc(Br)cc3)c(N)c2c2c1COC(C)(C)C2`, the figure is 0.00462; as for `Cc1nnc2n(Cc3ccccc3)c(=O)c3c4c(sc3n12)CN(Cc1ccccc1)CC4`, 0.00348.
On the same count and under the same terms, the same measure for `N#CCSc1nc2sc3c(c2c(=O)n1C1CCCCC1)CCCC3`: 0.00554; for `COc1cccc(/C=C2/CN(C)CC3=C2OC(N)=C(C#N)C3c2cccc(OC)c2)c1` (stereo not drawn): 0.00546.
Still for that read-out and setting: as for `Cc1noc(NS(=O)(=O)c2ccc(NC(=O)COc3ccccc3)cc2)c1C`, the figure is 0.00522.
Turning to `COc1ccccc1-c1nnc2sc(COc3ccccc3)nn12`, the slope was 0.00451.
On the same count and under the same terms, the same measure for `CCc1nnc(NC(=O)CSc2nc(C)c3c(c2C#N)CCCC3)s1`: 0.00625; for `Cn1c(=O)c2c(nc(SCCN3CCCCC3)n2Cc2ccc(Cl)cc2)n(C)c1=O`: 0.00528; for `Cc1ccc(C(=O)C2=C(O)C(=O)N(c3ncccn3)C2c2cccc(Cl)c2)o1` (stereo not drawn): 0.00586.
Same read-out and setting: the same measure for `COC(=O)C1=C(C)OC(N)=C(C#N)C1c1ccc(OC)c(OC)c1OC` (stereo not drawn): 0.00455.
With `O=c1c(-c2ccc3c(c2)OCCO3)c(C(F)(F)F)oc2cc(O)cc(O)c12`, the slope is 0.00864.
Turning to `C=CCNc1nc(-c2ccc(O)c(C(N)=O)c2)cs1`, the slope was 0.00459.
On the same count and under the same terms, the same measure for `C=CCOc1nc2c(c(=O)n(Cc3ccc(Cl)c(Cl)c3)c(=O)n2C)n1C`: 0.00594; for `S=c1nc(-c2ccccc2)[nH]n1-c1ccccc1`: 0.0253 (active).
Same read-out and setting: the same measure for `O=C(O)CC(NCc1ccco1)C(=O)OCC1CCCO1` (stereo not drawn): 0.00498.

Test system in the next experiment: not listed separately
The experiment is described as follows: inhibitors of larval lipid processing in zebrafish, primary screen, whole organism, PED6 fluorescence, gall bladder and intestine (AID 686).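 Also: larvae 5 to 7 days old with five fish per well; signal comes from phospholipase A2 cleavage of quenched PED6 carried via bile.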 To be noted: Zebrafish larvae PED6 lipid processing, fluorescence scoring; screened at 20 µM (by protocol). An outline of the steps: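 Doses: 20 µM single dose. Test system: live zebrafish larvae aged 5-7 days, whole organism. Quantity: five larvae per well. Measured by: By-eye fluorescence microscopy. Reagent: ingested quenched lipid PED6 at 100 nM. Read-out: visual per-well fluorescence inhibition score. Times: overnight exposure of larvae to compound plus PED6.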
`O=C(c1ccccc1F)N1CCC(N2CCCCCC2)CC1`: the call was inactive.
The same measure, in the same setting: the same measure for `CCOc1ccc(CCNC(=O)C(O)c2ccccc2)cc1` (stereo not drawn): “inactive”; for `CCN(CC)CCN1C(=O)C(=O)/C(=C(/O)c2ccc(C)cc2)C1c1cccnc1` (stereo not drawn): “inactive”; for `C=CCOC(=O)C1=C(C)NC(SCC(=O)N(CC)CC)=C(C#N)C1c1ccco1` (stereo not drawn): “inactive; toxic”.
The same measure, in the same setting: the same measure for `CCOC(=O)CSc1nc(N)c(C#N)c(-c2ccc(OC)cc2)c1C#N`: “inactive”.
Take `COc1ccc(OC)c(NC(=O)CSC2=C(C#N)C(c3ccco3)C3=C(CCCC3=O)N2)c1` (stereo not drawn): the compound was classed as inactive.
The same measure, in the same setting: as for `CCCOc1ccc(N2C(=O)CC(N(Cc3ccc(S(N)(=O)=O)cc3)C(=O)CC)C2=O)cc1` (stereo not drawn), the entry is “inactive”.
Turning to `Cc1ccc2[nH]c3c(c2c1)CCCC3C(N)=O` (stereo not drawn), the compound was classed as inactive.
Take `COc1ccc(C=NCCC2(O)CC(C)N(C)CC2C)cc1` (stereo not drawn): the result was inactive.
The same measure, in the same setting: the same measure for `CC(C)(C)C1CCC2(CC1)C(C#N)=C(SCC(=O)Nc1ccccc1)NC(=O)C2C#N` (stereo not drawn): “inactive; toxic”; for `CC1(C)Cc2c(C#N)c(NCCc3ccccc3)nc(-c3ccco3)c2CO1`: “inactive”.
On the same count and under the same terms, as for `CCOC(=O)c1cc2cc(OC)ccc2[nH]1`, the entry is “inactive”; as for `COC(=O)CSC1=C(C#N)C(=O)NC2(CCCCC2)S1`, “inactive”.
The same measure, in the same setting: as for `CCOC(=O)CC1=C(C(=O)OCC)C(c2ccc(OC)c(OC)c2)C(C#N)=C(N)O1` (stereo not drawn), the entry is “inactive”.
`COC(=O)c1ccc(OC(=O)c2ccc(OC)c(OC)c2)c(OC)c1`: the call was inactive.
Still for that read-out and setting: the same measure for `CCOc1ccc(/C(O)=C2/C(=O)C(=O)N(CCN(C)C)C2c2ccccc2)cc1Cl` (stereo not drawn): “inactive”.
In the case of `O=CN1CCN(C(=O)CN2C(=O)c3ccccc3C2=O)CC1`, the compound was classed as inactive.
On the same count and under the same terms, as for `CC(C)Oc1ccc(Cc2c(O)nc(NCCCN(C)C)[nH]c2=O)cc1`, the entry is “inactive”; as for `CC(=O)c1c(C)c2c(n1CCN(C)C)CCCC2`, “inactive”.
On to `Cc1ccc(C2C(C(=O)c3cc4ccccc4o3)=C(O)C(=O)N2CCCN(C)C)cc1` (stereo not drawn), for which the call was inactive.
Same read-out and setting: the same measure for `COC(=O)c1ccc(=O)n(Cc2ccco2)c1`: “inactive”; for `COc1ccc(OC)c(NC(=O)CSc2nnc(-c3ccco3)n2-c2ccc(C(=O)O)cc2)c1`: “inactive”.
Consider `Cn1c(NCCN2CCCCC2)cc(=O)n(C)c1=O`, for which the result was inactive.
Same read-out and setting: the same measure for `N#CC1=C(N)NC(SCc2ccc(F)cc2)=C(C#N)C12CCCCC2`: “inactive”; for `Cc1nc2oc(C(=O)c3ccc(Br)cc3)c(N)c2c2c1COC(C)(C)C2`: “inactive”; for `Cc1nnc2n(Cc3ccccc3)c(=O)c3c4c(sc3n12)CN(Cc1ccccc1)CC4`: “inactive”.
The same measure, in the same setting: as for `N#CCSc1nc2sc3c(c2c(=O)n1C1CCCCC1)CCCC3`, the entry is “inactive”; as for `COc1cccc(/C=C2/CN(C)CC3=C2OC(N)=C(C#N)C3c2cccc(OC)c2)c1` (stereo not drawn), “inactive”.
Same read-out and setting: the same measure for `Cc1noc(NS(=O)(=O)c2ccc(NC(=O)COc3ccccc3)cc2)c1C`: “inactive”; for `COc1ccccc1-c1nnc2sc(COc3ccccc3)nn12`: “inactive”.
For `CCc1nnc(NC(=O)CSc2nc(C)c3c(c2C#N)CCCC3)s1`, the call was inactive.
On to `Cn1c(=O)c2c(nc(SCCN3CCCCC3)n2Cc2ccc(Cl)cc2)n(C)c1=O`, for which the call was inactive.
With `Cc1ccc(C(=O)C2=C(O)C(=O)N(c3ncccn3)C2c2cccc(Cl)c2)o1` (stereo not drawn), the outcome was inactive.
The same measure, in the same setting: as for `COC(=O)C1=C(C)OC(N)=C(C#N)C1c1ccc(OC)c(OC)c1OC` (stereo not drawn), the entry is “inactive”; as for `O=c1c(-c2ccc3c(c2)OCCO3)c(C(F)(F)F)oc2cc(O)cc(O)c12`, “inactive”.
The same measure, in the same setting: as for `C=CCNc1nc(-c2ccc(O)c(C(N)=O)c2)cs1`, the entry is “inactive”.
On the same count and under the same terms, as for `C=CCOc1nc2c(c(=O)n(Cc3ccc(Cl)c(Cl)c3)c(=O)n2C)n1C`, the entry is “inactive”.
Take `S=c1nc(-c2ccccc2)[nH]n1-c1ccccc1`: the call was inactive.
Still for that read-out and setting: the same measure for `O=C(O)CC(NCc1ccco1)C(=O)OCC1CCCO1` (stereo not drawn): “inactive”.
